# ChEMBL document CHEMBL1157968, “Chemical and cytotoxic constituents from the leaves of Cinnamomum kotoense” (2006)
# Legend:
# Format in all cases: functional
# HeLa [1] = test: Induction of apoptosis in human HeLa cells at 100 uM after 24 hrs by TUNEL assay
# Summary of the method: (§1)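 HeLa in DMEM/10% FCS, untreated or pretreated 1 h with listed inhibitor, then 100 µM agent (0.1% DMSO final) for 24 h. Pooled cells fixed in 1% paraformaldehyde (30 min, 4 °C), 70% EtOH (30 min, −20 °C); strand breaks labelled with TdT/fluorescein-BrdUTP (1 h, 37 °C), PI/RNase counterstain; flow cytometry, % apoptotic cells; ≥3 experiments.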
# HeLa [2] = test: Cell cycle arrest in human HeLa cells pretreated with 10 uM Dexamethasone for 1 hr assessed as G1 phase accumulation at 100 uM after 24 hrs by FACS
# Summary of the method: (§2)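 HeLa cells pretreated for 1 h with the listed agent (10 mM GSH ethyl ester, 10 µM dexamethasone, 10 µM pifithrin, 100 µM Boc-Asp(OMe)-fmk or 5 µM cyclosporin A), then given 100 µM compound for 24 h. Cells fixed in PBS-MeOH, stained with PI/RNase and analysed by flow cytometry for DNA content. At least three experiments, one representative shown.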
# HeLa [3] = test: Induction of apoptosis in human HeLa cells assessed as number of cells with decreased mitochondrial membrane potential at 100 uM after 6 hrs by measuring rhodamine 123 fluorescence intensity; parameters: scale not given: the % may be the effect or the level left
# Summary of the method: (§3)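 Cells in DMEM/10% FCS, medium renewed at 80% confluence, then 100 µM agent (0.1% DMSO final) for 1–24 h. Stained with 5 µM rhodamine 123 for 30 min in the dark, washed, trypsinized and resuspended in PBS; flow cytometry, percentage of cells with weak rhodamine 123 staining (reduced ΔΨm); at least three experiments, representative shown.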
# HeLa [4] = test: Cell cycle arrest in human HeLa cells assessed as G2/M phase accumulation at 50 uM after 24 hrs by FACS
# Summary of the method: (§4)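 HeLa cells seeded 5 × 10^5 per dish 48 h ahead in DMEM with 10% FCS, then exposed to compound for 24 h (DMSO 0.1% final). Adherent and floating cells pooled, fixed in PBS-MeOH (1:2) at 4 °C for at least 18 h, and stained with PI (50 µg/mL) plus RNase A for 30 min at room temperature. Flow cytometry at 488 nm excitation, doublets gated out; phase percentages taken from DNA histograms.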
# HeLa [5] = test: Induction of apoptosis in human HeLa cells pretreated with 5 uM cyclosporin A for 1 hr at 100 uM after 24 hrs by TUNEL assay; summary of the method: as §1
# HeLa [6] = test: Induction of apoptosis in human HeLa cells assessed as increase in intracellular nitric oxide level at 100 uM after 3 hrs by FACS relative to untreated control
# Summary of the method: (§5)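 HeLa cells at 80% confluence were exposed to 100 µM for 1, 3 or 24 h and then stained with 1 µM DAF-2 for 10 min in the dark. After trypsinization, DAF-2 fluorescence was measured by flow cytometry and taken as fold versus untreated cells. At least three experiments.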
# HeLa [7] = test: Cell cycle arrest in human HeLa cells pretreated with 5 uM cyclosporin A for 1 hr assessed as G2/M phase accumulation at 100 uM after 24 hrs by FACS; summary of the method: as §2
# HeLa [8] = test: Cell cycle arrest in human HeLa cells assessed as subG1 phase accumulation at 25 uM after 24 hrs by FACS; summary of the method: as §4
# HeLa [9] = test: Induction of apoptosis in human HeLa cells assessed as number of cells with decreased mitochondrial membrane potential at 100 uM after 9 hrs by measuring rhodamine 123 fluorescence intensity; parameters: scale not given: the % may be the effect or the level left; summary of the method: as §3
# HeLa [10] = test: Induction of apoptosis in human HeLa cells assessed as number of cells with decreased mitochondrial membrane potential at 100 uM after 24 hrs by measuring rhodamine 123 fluorescence intensity; parameters: scale not given: the % may be the effect or the level left; summary of the method: as §3
# HeLa [11] = test: Induction of apoptosis in human HeLa cells assessed as increase in intracellular nitric oxide level at 100 uM after 1 hr by FACS relative to untreated control; summary of the method: as §5
# HeLa [12] = test: Cell cycle arrest in human HeLa cells pretreated with 10 mM glutathione ethyl ester for 1 hr assessed as G2/M phase accumulation at 100 uM after 24 hrs by FACS; summary of the method: as §2
# HeLa [13] = test: Induction of apoptosis in human HeLa cells assessed as increase in intracellular peroxide level at 100 uM after 3 hrs by FACS relative to untreated control
# Summary of the method: (§6)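 HeLa cells at 80% confluence were refed and exposed to 100 µM for 1, 3 or 24 h. They were loaded with 10 µM DCFH-DA for 30 min in the dark, trypsinized and resuspended in PBS. DCF fluorescence was measured by flow cytometry and expressed as fold versus untreated cells. At least three experiments.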
# HeLa [14] = test: Induction of apoptosis in human HeLa cells assessed as increase in intracellular peroxide level at 100 uM after 24 hrs by FACS relative to untreated control; summary of the method: as §6
# HeLa [15] = test: Induction of apoptosis in human HeLa cells assessed as increase in intracellular peroxide level at 100 uM after 1 hr by FACS relative to untreated control; summary of the method: as §6
# HeLa [16] = test: Cell cycle arrest in human HeLa cells pretreated with 100 uM Boc-Asp(OMe)-fmk for 1 hr assessed as subG1 phase accumulation at 100 uM after 24 hrs by FACS; summary of the method: as §2
# HeLa [17] = test: Cell cycle arrest in human HeLa cells assessed as G1 phase accumulation at 50 uM after 24 hrs by FACS; summary of the method: as §4
# HeLa [18] = test: Cell cycle arrest in human HeLa cells assessed as subG1 phase accumulation at 50 uM after 24 hrs by FACS; summary of the method: as §4
# HeLa [19] = test: Induction of apoptosis in human HeLa cells assessed as increase caspase 3/7 activities at 100 uM after 12 hrs by FACS relative to control
# Summary of the method: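 After 3–24 h exposure at 100 µM, HeLa cells were trypsinized. 1 × 10^6 cells in DMEM were mixed 1:1 with Z-DEVD-R110 substrate reagent and incubated 1 h at 37 °C, then washed. Released R110 read per cell by flow cytometry (ex 488/em 520 nm) and expressed as fold over untreated cells. At least three runs.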
# HeLa [20] = test: Cell cycle arrest in human HeLa cells pretreated with 5 uM cyclosporin A for 1 hr assessed as S phase accumulation at 100 uM after 24 hrs by FACS; summary of the method: as §2
# HeLa [21] = test: Cell cycle arrest in human HeLa cells pretreated with 10 uM pifithrin-alpha for 1 hr assessed as subG1 phase accumulation at 100 uM after 24 hrs by FACS; summary of the method: as §2
# HeLa [22] = test: Cell cycle arrest in human HeLa cells pretreated with 5 uM cyclosporin A for 1 hr assessed as subG1 phase accumulation at 100 uM after 24 hrs by FACS; summary of the method: as §2
# HeLa [23] = test: Induction of apoptosis in human HeLa cells pretreated with 10 uM pifithrin-alpha for 1 hr at 100 uM after 24 hrs by TUNEL assay; summary of the method: as §1
# HeLa [24] = test: Cell cycle arrest in human HeLa cells assessed as S phase accumulation at 25 uM after 24 hrs by FACS; summary of the method: as §4
# HeLa [25] = test: Cell cycle arrest in human HeLa cells pretreated with 10 uM Dexamethasone for 1 hr assessed as subG1 phase accumulation at 100 uM after 24 hrs by FACS; summary of the method: as §2
# HeLa [26] = test: Induction of apoptosis in human HeLa cells pretreated with 10 uM Dexamethasone for 1 hr at 100 uM after 24 hrs by TUNEL assay; summary of the method: as §1
smiles,measurement,setting,value
CCCCCCCCCCCCC/C=C(/C(=O)OC)[C@@H](O)C(C)=O [SECOKOTOMOLIDE A],Activity,HeLa [1],72.3%
same,Activity,HeLa [2],53.9%
same,Activity,HeLa [3],23%
same,Activity,HeLa [4],29%
same,Activity,HeLa [5],54.5%
same,fold change (FC),HeLa [6],2.1
same,Activity,HeLa [7],38.2%
same,Activity,HeLa [8],47.7%
same,Activity,HeLa [9],42.4%
same,Activity,HeLa [10],75.1%
same,fold change (FC),HeLa [11],2.1
same,Activity,HeLa [12],11.6%
same,fold change (FC),HeLa [13],2.9
same,fold change (FC),HeLa [14],3.9
same,fold change (FC),HeLa [15],3.4
same,Activity,HeLa [16],74.8%
same,Activity,HeLa [17],50.8%
same,Activity,HeLa [18],61.2%
same,fold change (FC),HeLa [19],4.6
same,Activity,HeLa [20],14.4%
same,Activity,HeLa [21],40.9%
same,Activity,HeLa [22],61.2%
same,Activity,HeLa [23],57.3%
same,Activity,HeLa [24],18.1%
same,Activity,HeLa [25],47.7%
same,Activity,HeLa [26],55.3%
